CHRM5 PAM = human M5 muscarinic receptor positive allosteric modulators, primary screen, CHO-K1 cells, Fluo-8 calcium fluorescence; CHO-K1 hM5, ACh EC20 PAM; 0% = ACh EC20, 100% = ACh EC100; Muscarinic acetylcholine receptor M5 (Homo sapiens), P08912; activation, % at 3 µM; 0.3% of 360,000 active;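 active = activation above the run cutoff, the mean activation of all test compounds plus 3 SD, cut at about 18% in these data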
Target sequence (P08912 whole entry, looked up): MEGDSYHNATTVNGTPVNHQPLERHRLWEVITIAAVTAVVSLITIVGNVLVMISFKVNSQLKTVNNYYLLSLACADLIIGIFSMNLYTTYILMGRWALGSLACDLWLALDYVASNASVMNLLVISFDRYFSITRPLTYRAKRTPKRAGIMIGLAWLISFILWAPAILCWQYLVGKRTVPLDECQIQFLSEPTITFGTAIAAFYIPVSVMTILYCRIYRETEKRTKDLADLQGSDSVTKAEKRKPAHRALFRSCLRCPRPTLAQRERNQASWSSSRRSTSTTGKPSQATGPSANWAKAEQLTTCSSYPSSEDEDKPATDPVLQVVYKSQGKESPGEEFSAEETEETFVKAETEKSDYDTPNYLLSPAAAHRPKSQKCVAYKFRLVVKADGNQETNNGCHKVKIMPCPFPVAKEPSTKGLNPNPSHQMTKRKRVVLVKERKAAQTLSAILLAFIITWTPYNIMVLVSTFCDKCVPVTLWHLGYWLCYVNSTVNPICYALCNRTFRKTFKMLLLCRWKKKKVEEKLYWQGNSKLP
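Assay system – human M5 receptor in CHO-K1 cells · Read-out – % activation, ACh-normalized · Technique – Fluo-8 calcium fluorescence · Dosing – single-point, 3 µM nominal · Incubation – Fluo-8 loading 80 min at 37 °C plus 30 min room temperature · Repeats – singlicate, one well per test compound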
CHRM5 antagonist = human M5 muscarinic receptor antagonists, primary screen, CHO cells, Fluo-8 calcium fluorescence | 0.59% of 360,000 active | inhibition, % at 3 µM | AID 624040, 2012 | CHO-hM5 cells, ACh EC80 | Muscarinic acetylcholine receptor M5 (Homo sapiens), P08912;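 active = inhibition above a per-plate cutoff, the mean of that plate's test compounds plus 3 SD, cut at about 27% in these data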;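 note: 0% = acetylcholine EC80 with DMSO and 100% = DMSO without agonist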
M4 PAM = human M4 muscarinic receptor positive allosteric modulators, primary screen, CHO-K1 cells, Fluo-8 calcium fluorescence. Muscarinic acetylcholine receptor M4 (Homo sapiens), P08173. CHO-K1 hM4/Gqi5, ACh EC20; 0% = ACh EC20, 100% = maximal ACh. activation, % at 3 µM. 0.4% of 360,000 active. AID 624126, 2012;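 active = activation above its plate's cutoff, the mean activation of sample wells plus 3 SD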
CHRM4 agonist = human M4 muscarinic receptor agonists, primary screen, CHO-K1 cells, Fluo-8 calcium fluorescence; Muscarinic acetylcholine receptor M4 (Homo sapiens), P08173; CHO-K1 hM4/Gqi5; vehicle 0%, full acetylcholine response 100%; activation, % at 3 µM; 0.14% of 360,000 active; AID 624127, 2012;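 active = activation above the run mean over all test wells plus 3 SD, cut at about 32% in these data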;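 note: peak over basal fluorescence ratio per well then scaled between controls; 0% = DMSO wells and 100% = acetylcholine at EC100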
CHRM4 antagonist = human M4 muscarinic receptor antagonists, primary screen, CHO cells, Fluo-8 calcium fluorescence. inhibition, % at 3 µM. AID 624125, 2012. 0.73% of 360,000 active. CHO-hM4 cells, ACh EC80;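 active = inhibition above its plate's cutoff, the mean inhibition of sample wells plus 3 SD, cut at about 27% in these data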;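 note: 0% = acetylcholine EC80 with DMSO and 100% = DMSO without agonist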
CHRM5 agonist = human M5 muscarinic receptor agonists, primary screen, CHO-K1 cells, Fluo-8 calcium fluorescence; 0.19% of 360,000 active; CHO-K1 hM5 cells; 0% DMSO wells, 100% maximal acetylcholine response; activation, % at 3 µM; Muscarinic acetylcholine receptor M5 (Homo sapiens), P08912; AID 624037, 2012;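 active = activation above the run's mean over test compounds plus 3 SD, cut at about 23% in these data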;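 note: signal is peak over basal fluorescence ratio across the kinetic read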
* hit, by the source's call. A selection: hits, their analogues and other compounds. The true share with any hit is near 1.9%.

SMILES	CHRM5 PAM	CHRM5 antagonist	M4 PAM	CHRM4 agonist	CHRM4 antagonist	CHRM5 agonist
O=S(=O)(Nc1ccncc1)c1cc(Cl)c(Cl)cc1Cl	-2	3	-1	1	10	5
OC[C@@H]1CN(Cc2ccc(-c3ccccc3)cc2)C[C@H](n2cnc3c(Nc4ccccc4)ncnc32)O1	-15	22	-11	21	37*	3
C=C(C)CN(CC)C(=O)CN1C(=O)NC(C)(c2ccc3ccccc3c2)C1=O (stereo not drawn)	-3	8	-4	3	7	2
Cc1cccc(NC(=O)c2ccc(F)c(S(=O)(=O)NCc3ccco3)c2)c1	19*	-16	3	1	-8	2
COc1ccccc1NC(=O)Nc1nc(C(N)Cc2ccc(Cl)cc2)cs1 (stereo not drawn)	3	9	-4	51*	34*	2
CCOC(=O)c1cnc2c(CC)cccc2c1NCCN1CCOCC1	-1	27*	-13	1	6	-8
O=C(c1ccccc1)c1ccccc1N1C(=O)C=CC1=O	3	6	-41	9	72*	4
CC(C)C(C)N(Cc1cccc(C(=O)O)c1)C(=O)c1ccc2ccccc2n1 (stereo not drawn)	22*	-9	-1	1	10	7
COc1ccccc1-n1cnc2cc(NCc3ccccn3)ccc21	-19	20	-15	0	42*	-5
N#C/C(=C\c1ccc(O)c([N+](=O)[O-])c1)c1nc2ccccc2s1	-20	31*	-6	14	7	14
CC(=O)Nc1ccc2c(c1)CCc1ccccc1-2	1	-2	0	3	-20	0
CN(CC(=O)Nc1ccc(C#N)cc1)Cc1ccc(Cl)cc1Cl	-23	27*	-21	2	17	-6
O=C(CCN1CCN(CCO)CC1)Nc1ccc(OCc2ccccc2)cc1	-4	5	-1	1	0	-2
CCc1ccccc1NC(=S)N1CCN(c2cccc(OC)c2)CC1	4	2	-1	1	-7	-1
O=C1CCCN1c1ccc(S(=O)(=O)Nc2cccnc2)cc1	1	-9	6	1	3	-8
O=C(C1CCN(c2nnc(-n3cccc3)s2)CC1)N1CCN(Cc2ccc3c(c2)OCO3)CC1	-4	3	-1	6	-2	3
Cc1ccc(-c2nc3sc(C(N)=O)c(N)c3c3c2CCCC3)cc1	-12	10	-18	-2	99*	0
COc1ccccc1Cn1c(C)c(C(=O)NCc2ccc(C#N)cc2)sc1=O	-13	11	-18	37*	20	28*
COC(=O)c1ccc(NC(=O)CNC(=O)c2sc3ccccc3c2Cl)cc1	-8	11	22*	0	-1	1
Cc1ccc(CNC(=O)COC(=O)c2ccc(S(=O)(=O)N3CCCC3)cc2)cc1	22*	2	2	2	0	-8
Cc1ccccc1NC(=O)Cc1nc(COC(=O)c2ccc(Cl)nc2)cs1	-7	7	-8	12	5	2
COc1cc(C(c2c(C(=O)O)[nH]c3ccccc23)c2c(C(=O)O)[nH]c3ccccc23)ccc1OCc1ccccc1	0	4	-7	0	4	-5
CCn1c(CC(=O)Nc2ccccc2F)nnc1SCC(=O)NC1CCCC1	-2	11	5	1	-10	-1
Cc1[nH]n(-c2ccccc2)c(=O)c1/C=N/NC(=O)c1ccc(O)cc1O	-5	13	2	-2	-1	-3
CNc1ccc(C2(O)C(=O)c3ccccc3C2=O)cc1	-2	6	-2	0	5	0
SMILES	CHRM5 PAM	CHRM5 antagonist	M4 PAM	CHRM4 agonist	CHRM4 antagonist	CHRM5 agonist
O=C(NC1CCN(S(=O)(=O)c2ccc(F)cc2)CC1)c1cccnc1	0	4	3	2	-9	-3
Cc1ccc(NC(=O)C(C)OC(=O)Cc2c[nH]c3ccccc23)cc1 (stereo not drawn)	17	-10	24*	2	-12	-5
Cc1cc(F)ccc1C(O)c1ncc(-c2ccccc2C(F)(F)F)[nH]1 (stereo not drawn)	2	4	-2	2	0	0
Cc1cc([N+](=O)[O-])ccc1-c1ccc(/C=N/NC(=O)c2ccc(Br)o2)o1	-3	-4	1	0	-9	246*
CCc1ccc(NC(=O)CCc2ccc(CC)o2)cc1	-4	3	0	-1	3	-12
O=C(Nc1nccs1)c1ccc(Cl)c([N+](=O)[O-])c1	-8	12	-2	3	4	2
Cc1cc(N2CCCC2)ccc1/C=C1\NC(=S)N(C)C1=O	-9	7	-11	13	9	42*
Cc1ccc(S(=O)(=O)c2nnn3c2nc(NC2CCN(Cc4ccccc4)CC2)c2ccccc23)cc1C	-3	-2	-12	3	43*	-6
O=C(Nc1ccc(F)cc1)c1nc(S(=O)(=O)Cc2ccccc2)ncc1Cl	-4	25	-9	1	36*	-4
Cc1ccnc(NS(=O)(=O)c2ccc(NC(=O)c3ccc(S(=O)(=O)N4CCCC4)cc3)cc2)n1	19*	-14	4	0	-4	1
O=C1N=c2ccccc2=C1c1sc(NS(=O)(=O)Cc2ccccc2)nc1O	4	2	-10	0	5	0
CCOC(=O)N1CCN(C(=O)c2cc3c(-c4cccc(OC)c4)nn(C)c3s2)CC1	-5	-1	-9	5	6	2
CCOc1ccccc1NC(=O)c1cccc(N2C(=O)CCC2=O)c1	-5	0	0	1	-5	-4
COCCn1c(=NC(=O)CCS(=O)(=O)c2ccccc2)sc2ccccc21	-2	-1	-4	9	2	-1
Cc1cc(C)[n+]2[nH]c(N)c(N=Nc3ccccc3)c2n1	22*	-17	10	2	1	3
Cc1ccc(CCNC(=O)CN2CCN(Cc3ccccc3F)C2=O)cc1	3	-2	30*	2	-8	-5
O=C1CCC(c2ccccc2)(C2CCN(Cc3ccccc3)CC2)C(=O)N1 (stereo not drawn)	-18	99*	-18	1	99*	-1
O=C(/C=C/c1ccccc1)NC(NC(=S)Nc1cc(Cl)ccc1Cl)C(Cl)(Cl)Cl (stereo not drawn)	-16	51*	-8	11	15	2

Source: PubChem
